# Results reported in ChEMBL document CHEMBL3804779, “Novel free fatty acid receptor 1 (GPR40) agonists based on 1,3,4-thiadiazole-2-carboxamide scaffold” (Bioorg Med Chem, 2016).
# How the values were obtained:
# [1] = target: Free fatty acid receptor 1 (Homo sapiens, UniProt O14842); test: Agonist activity at human GPR40 expressed in CHO cells by calcium influx assay; assay type: functional, cell-based
# Method in brief: (§1)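 CHO cells stably expressing the receptor (GPR40, GPR41, GPR43 or GPR120) plated 24 h before assay and loaded with calcium dye for 1 h. Calcium flux read on FLIPR Tetra. Agonist response taken as maximum fluorescence change over baseline. Concentration-response curves fitted for EC50. GW9508 run as positive control.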
# [2] = Metabolic stability in BALB/c mouse liver microsomes at 2 uM after 40 mins by HPLC analysis; assay type: ADME
# Method in brief: (§2)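 BALB/c male mouse liver microsomes (pooled, perfused livers) at 0.42 mg protein/ml in 100 mM phosphate buffer pH 7.4 with MgCl2 and an NADPH-regenerating system. Compound at 2 uM (1.6% solvent final) incubated at 37 °C in duplicate. Five time points over 40 min, quenched with acetonitrile and read by HPLC-MS/MS. Controls lacked NADPH. kel from ln(AUC) vs time regression; T1/2 = 0.693/kel; CLint scaled per mg microsomal protein.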
# [3] = target: T1, Free fatty acid receptor 4 (Homo sapiens, UniProt Q5NUL3); test: Agonist activity at human GPR120 (unknown origin) expressed in CHO cells by calcium influx assay; assay type: functional, cell-based; method in brief: as §1
# T1 sequence (Q5NUL3 whole entry): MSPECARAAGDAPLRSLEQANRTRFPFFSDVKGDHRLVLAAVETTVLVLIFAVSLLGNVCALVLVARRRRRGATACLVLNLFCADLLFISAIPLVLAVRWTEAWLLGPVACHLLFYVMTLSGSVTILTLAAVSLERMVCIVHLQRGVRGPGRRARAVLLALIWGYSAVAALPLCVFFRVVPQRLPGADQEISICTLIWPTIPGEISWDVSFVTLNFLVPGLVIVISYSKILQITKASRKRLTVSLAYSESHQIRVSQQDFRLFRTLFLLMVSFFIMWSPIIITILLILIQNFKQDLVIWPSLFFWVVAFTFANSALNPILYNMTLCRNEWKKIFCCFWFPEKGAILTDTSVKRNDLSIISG
# [4] = target: T2, hERG (KCNH2) (Homo sapiens, UniProt Q12809); test: Inhibition of human ERG expressed in cell membranes at 1 uM after 4 hrs by fluorescence polarization assay; details: cell membranes that express human ERG
# T2 sequence (Q12809 whole entry): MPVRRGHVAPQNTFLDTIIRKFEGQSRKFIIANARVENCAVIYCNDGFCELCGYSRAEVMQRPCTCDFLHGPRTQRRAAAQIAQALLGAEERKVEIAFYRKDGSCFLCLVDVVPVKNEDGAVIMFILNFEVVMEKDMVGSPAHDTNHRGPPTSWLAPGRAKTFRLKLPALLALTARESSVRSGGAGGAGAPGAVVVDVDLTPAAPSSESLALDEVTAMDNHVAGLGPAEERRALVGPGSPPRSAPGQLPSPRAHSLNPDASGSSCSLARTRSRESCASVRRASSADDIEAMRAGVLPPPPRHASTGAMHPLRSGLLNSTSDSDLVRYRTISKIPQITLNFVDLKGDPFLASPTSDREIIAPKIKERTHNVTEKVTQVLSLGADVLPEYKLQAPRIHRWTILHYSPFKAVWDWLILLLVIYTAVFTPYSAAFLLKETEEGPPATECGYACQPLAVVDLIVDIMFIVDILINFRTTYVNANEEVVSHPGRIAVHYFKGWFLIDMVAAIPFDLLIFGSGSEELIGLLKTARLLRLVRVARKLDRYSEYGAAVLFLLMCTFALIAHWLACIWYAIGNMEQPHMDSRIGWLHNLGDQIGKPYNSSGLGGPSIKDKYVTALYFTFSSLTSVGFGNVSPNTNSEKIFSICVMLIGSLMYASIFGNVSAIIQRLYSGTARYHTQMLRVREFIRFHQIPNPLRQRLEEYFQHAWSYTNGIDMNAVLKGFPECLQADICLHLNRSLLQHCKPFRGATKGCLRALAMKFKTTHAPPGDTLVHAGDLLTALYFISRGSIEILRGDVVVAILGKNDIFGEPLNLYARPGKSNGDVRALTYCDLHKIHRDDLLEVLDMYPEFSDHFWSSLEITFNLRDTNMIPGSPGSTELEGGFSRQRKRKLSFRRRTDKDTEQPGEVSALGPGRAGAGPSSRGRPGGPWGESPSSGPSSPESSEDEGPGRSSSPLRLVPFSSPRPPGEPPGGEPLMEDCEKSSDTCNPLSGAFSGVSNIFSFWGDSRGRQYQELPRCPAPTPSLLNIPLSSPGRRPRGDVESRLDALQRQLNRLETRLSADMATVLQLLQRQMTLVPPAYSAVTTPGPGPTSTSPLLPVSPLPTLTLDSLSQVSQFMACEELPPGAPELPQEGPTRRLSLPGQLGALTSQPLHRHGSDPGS
# Method in brief: (§3)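 Predictor hERG fluorescence polarization kit used per manufacturer's protocol. hERG-containing cell membranes incubated with fluorescent tracer and test compound at 1, 5 or 20 uM for 4 h.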
# [5] = target: T3, CYP1A2 (Homo sapiens, UniProt P05177); test: Inhibition of CYP1A2 (unknown origin) at 20 uM by P450-glo assay; assay type: ADME
# T3 sequence (P05177 whole entry): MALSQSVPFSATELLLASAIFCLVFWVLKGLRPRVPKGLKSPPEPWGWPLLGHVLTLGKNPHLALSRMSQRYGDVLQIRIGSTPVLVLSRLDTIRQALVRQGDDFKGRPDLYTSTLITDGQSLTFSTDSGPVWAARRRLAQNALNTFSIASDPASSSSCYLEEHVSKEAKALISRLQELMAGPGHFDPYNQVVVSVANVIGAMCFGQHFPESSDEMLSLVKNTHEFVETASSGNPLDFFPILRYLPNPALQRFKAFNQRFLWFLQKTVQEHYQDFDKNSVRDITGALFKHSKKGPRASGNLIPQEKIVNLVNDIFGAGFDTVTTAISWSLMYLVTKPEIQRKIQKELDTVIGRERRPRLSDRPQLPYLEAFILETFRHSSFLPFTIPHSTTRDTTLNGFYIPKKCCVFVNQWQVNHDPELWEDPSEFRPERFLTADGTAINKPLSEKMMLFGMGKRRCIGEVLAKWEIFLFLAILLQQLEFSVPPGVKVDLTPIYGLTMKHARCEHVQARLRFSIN
# Method in brief: (§4)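 P450-Glo luminescent assay run per manufacturer's protocol. Each CYP isoform incubated with its luminogenic substrate and test compound at 20 uM (0.25% DMSO final), in quadruplicate. Control membranes without CYP served as baseline.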
# [6] = target: CYP2C9 (Homo sapiens, UniProt P11712); test: Inhibition of CYP2C9 (unknown origin) at 20 uM by P450-glo assay; assay type: ADME; method in brief: as §4
# CYP2C9, sequence (P11712 whole entry): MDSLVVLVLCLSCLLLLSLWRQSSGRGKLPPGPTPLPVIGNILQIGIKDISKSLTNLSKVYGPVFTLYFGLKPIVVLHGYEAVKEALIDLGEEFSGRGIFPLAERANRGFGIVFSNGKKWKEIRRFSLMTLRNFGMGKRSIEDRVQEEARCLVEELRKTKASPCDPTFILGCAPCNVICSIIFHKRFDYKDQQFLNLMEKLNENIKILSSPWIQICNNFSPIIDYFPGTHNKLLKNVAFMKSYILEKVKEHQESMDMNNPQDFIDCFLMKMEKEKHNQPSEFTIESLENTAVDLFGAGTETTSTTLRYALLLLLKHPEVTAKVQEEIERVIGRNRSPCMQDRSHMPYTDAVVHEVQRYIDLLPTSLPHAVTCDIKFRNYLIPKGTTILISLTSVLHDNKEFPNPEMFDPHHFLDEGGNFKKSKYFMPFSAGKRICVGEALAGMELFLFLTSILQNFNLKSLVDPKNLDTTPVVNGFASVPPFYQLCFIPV
# [7] = Protein binding in mouse plasma at 1 uM after 5 hrs by HPLC-MS/MS analysis; assay type: ADME, cell-free; details: read-out: PPB (converted)
# Method in brief: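 Equilibrium dialysis (MWCO 12-14 kDa) of mouse plasma spiked at 1 uM (1% solvent final) against PBS pH 7.4, 37 °C, orbital shaking, 5 h, in quadruplicate. Chamber samples matrix-matched, precipitated with acetonitrile and analysed by HPLC-MS/MS. % bound = (1 − buffer/plasma peak area) × 100. Recovery checked against an undialyzed standard. Verapamil used as reference.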
# [8] = target: CYP2C19 (Homo sapiens, UniProt P33261); test: Inhibition of CYP2C19 (unknown origin) at 20 uM by P450-glo assay; assay type: ADME; method in brief: as §4
# CYP2C19, sequence (P33261 whole entry): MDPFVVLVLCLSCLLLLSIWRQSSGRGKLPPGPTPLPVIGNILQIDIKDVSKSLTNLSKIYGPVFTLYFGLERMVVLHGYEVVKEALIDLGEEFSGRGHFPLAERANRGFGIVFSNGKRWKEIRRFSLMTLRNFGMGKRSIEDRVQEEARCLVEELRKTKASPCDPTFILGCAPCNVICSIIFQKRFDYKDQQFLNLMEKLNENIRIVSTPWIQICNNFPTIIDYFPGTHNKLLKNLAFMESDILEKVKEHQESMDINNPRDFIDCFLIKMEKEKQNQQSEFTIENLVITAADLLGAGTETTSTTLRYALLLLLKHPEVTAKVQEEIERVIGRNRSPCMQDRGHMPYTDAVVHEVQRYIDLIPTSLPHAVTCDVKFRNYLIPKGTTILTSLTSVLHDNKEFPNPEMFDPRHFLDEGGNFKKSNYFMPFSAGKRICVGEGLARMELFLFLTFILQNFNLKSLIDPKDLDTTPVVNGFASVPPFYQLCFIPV
# [9] = target: CYP2D6 (Homo sapiens, UniProt P10635); test: Inhibition of CYP2D6 (unknown origin) at 20 uM by P450-glo assay; assay type: ADME; method in brief: as §4
# CYP2D6, sequence (P10635 whole entry): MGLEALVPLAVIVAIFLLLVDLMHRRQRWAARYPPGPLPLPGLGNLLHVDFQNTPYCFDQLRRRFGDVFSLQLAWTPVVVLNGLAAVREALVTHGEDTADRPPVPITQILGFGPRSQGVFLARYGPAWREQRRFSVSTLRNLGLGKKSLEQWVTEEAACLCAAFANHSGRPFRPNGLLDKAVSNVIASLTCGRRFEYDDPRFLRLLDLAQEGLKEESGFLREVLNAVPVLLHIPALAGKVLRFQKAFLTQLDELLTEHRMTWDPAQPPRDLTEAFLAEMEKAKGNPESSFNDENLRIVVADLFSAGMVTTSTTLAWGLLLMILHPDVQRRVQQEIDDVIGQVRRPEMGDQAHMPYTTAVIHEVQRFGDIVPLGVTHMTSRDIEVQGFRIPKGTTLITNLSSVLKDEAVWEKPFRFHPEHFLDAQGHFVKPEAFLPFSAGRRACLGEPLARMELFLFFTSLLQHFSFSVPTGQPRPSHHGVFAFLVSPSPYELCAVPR
# [10] = target: T4, Free fatty acid receptor 2 (Homo sapiens, UniProt O15552); test: Agonist activity at human GPR43 (unknown origin) expressed in CHO cells by calcium influx assay; assay type: functional, cell-based; method in brief: as §1
# T4 sequence (O15552 whole entry): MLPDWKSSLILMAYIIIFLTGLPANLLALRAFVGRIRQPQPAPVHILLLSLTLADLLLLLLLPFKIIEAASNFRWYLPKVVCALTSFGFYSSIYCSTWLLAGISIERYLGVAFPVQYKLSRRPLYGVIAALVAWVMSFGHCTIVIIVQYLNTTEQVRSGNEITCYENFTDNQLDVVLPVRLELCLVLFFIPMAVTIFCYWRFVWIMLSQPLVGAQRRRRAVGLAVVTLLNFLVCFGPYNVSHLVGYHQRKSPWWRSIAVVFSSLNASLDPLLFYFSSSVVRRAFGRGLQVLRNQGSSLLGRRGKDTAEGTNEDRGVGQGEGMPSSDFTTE
# [11] = target: CYP3A4 (Homo sapiens, UniProt P08684); test: Inhibition of CYP3A4 (unknown origin) at 20 uM by P450-glo assay; assay type: ADME
# CYP3A4, sequence (P08684 whole entry): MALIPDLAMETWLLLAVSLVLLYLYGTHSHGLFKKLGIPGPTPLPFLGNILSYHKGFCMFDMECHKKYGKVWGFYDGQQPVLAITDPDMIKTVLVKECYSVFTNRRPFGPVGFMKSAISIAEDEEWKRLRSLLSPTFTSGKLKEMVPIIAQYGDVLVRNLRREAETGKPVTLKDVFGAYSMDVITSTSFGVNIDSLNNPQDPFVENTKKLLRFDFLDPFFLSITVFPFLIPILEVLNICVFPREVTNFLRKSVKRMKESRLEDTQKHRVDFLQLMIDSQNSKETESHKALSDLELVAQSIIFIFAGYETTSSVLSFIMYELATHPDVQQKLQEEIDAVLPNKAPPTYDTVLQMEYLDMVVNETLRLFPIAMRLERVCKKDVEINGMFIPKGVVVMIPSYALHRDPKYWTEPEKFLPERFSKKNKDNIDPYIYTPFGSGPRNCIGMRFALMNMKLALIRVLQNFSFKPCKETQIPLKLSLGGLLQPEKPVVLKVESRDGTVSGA
# [12] = Distribution coefficient, log D of the compound at pH 7.4 by LC-MS/MS analysis; assay type: physicochemical; details: octanol/water
# Method in brief: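 Shake-flask partitioning between n-octanol and PBS, run in duplicate. Compound added from 10 mM DMSO stock to pre-equilibrated phases, shaken 1 h and separated by centrifugation. Each phase diluted and quantified by LC-MS/MS. D calculated from peak areas corrected for dilution (100·So/Sp). Reference compound included.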
# [13] = target: T2, hERG (KCNH2); test: Inhibition of human ERG expressed in cell membranes at 20 uM after 4 hrs by fluorescence polarization assay; details: cell membranes that express human ERG; method in brief: as §3
# [14] = target: T5, Free fatty acid receptor 3 (Homo sapiens, UniProt O14843); test: Agonist activity at human GPR41 (unknown origin) expressed in CHO cells by calcium influx assay; assay type: functional, cell-based; method in brief: as §1
# T5 sequence (O14843 whole entry): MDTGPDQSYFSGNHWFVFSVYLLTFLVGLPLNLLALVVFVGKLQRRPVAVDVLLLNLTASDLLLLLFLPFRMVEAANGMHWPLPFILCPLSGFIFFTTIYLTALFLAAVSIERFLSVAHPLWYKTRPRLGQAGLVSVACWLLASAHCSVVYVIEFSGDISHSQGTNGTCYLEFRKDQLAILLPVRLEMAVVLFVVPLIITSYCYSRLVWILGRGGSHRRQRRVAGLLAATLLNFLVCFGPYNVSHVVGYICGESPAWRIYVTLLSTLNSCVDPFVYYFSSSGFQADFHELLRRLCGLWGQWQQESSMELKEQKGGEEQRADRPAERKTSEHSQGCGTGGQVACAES
# [15] = Half life in mouse plasma at 1 uM by LC-MS/MS analysis; assay type: ADME
# Method in brief: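 Compound at 1 uM (1% DMSO final) incubated in mouse plasma at 37 °C with shaking. Five time points sampled over 120 min, each quenched with acetonitrile and centrifuged. Supernatant analysed by LC-MS/MS for percentage remaining and T1/2. Verapamil and propantheline used as references.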
# [16] = target: T2, hERG (KCNH2); test: Inhibition of human ERG expressed in cell membranes at 5 uM after 4 hrs by fluorescence polarization assay; details: cell membranes that express human ERG; method in brief: as §3
# [17] = Intrinsic clearance in BALB/c mouse liver microsomes at 2 uM after 40 mins by HPLC analysis; assay type: ADME; details: read-out: CLH; method in brief: as §2
# Free fatty acid receptor 1, sequence (O14842 whole entry): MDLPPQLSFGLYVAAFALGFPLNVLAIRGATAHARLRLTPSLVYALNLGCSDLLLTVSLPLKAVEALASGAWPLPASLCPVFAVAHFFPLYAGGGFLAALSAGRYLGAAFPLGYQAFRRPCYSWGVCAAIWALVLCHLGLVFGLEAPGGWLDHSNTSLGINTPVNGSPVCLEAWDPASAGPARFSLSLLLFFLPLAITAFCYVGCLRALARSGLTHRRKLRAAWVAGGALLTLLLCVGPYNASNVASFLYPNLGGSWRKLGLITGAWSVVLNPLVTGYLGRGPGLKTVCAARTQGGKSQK
smiles,measurement,setting,value
O=C(O)CCc1nnc(C(=O)Nc2cccc(-c3ccco3)c2)s1,EC50,[1],1.64 µM
Cc1cccc(-c2cccc(NC(=O)c3nnc(CCC(=O)O)s3)c2)c1,half-life at 2 µM,[2],1.29 h
same,EC50,[3],> 10 µM
same,"inhibition at 4 h, 1 µM",[4],8%
same,inhibition at 20 µM,[5],94.3%
same,inhibition at 20 µM,[6],9.8%
same,"fraction unbound at 5 h, 1 µM",[7],0.076
same,inhibition at 20 µM,[8],37.2%
same,inhibition at 20 µM,[9],1.8%
same,EC50,[10],> 10 µM
same,inhibition at 20 µM,[11],12.3%
same,logD,[12],1.28
same,"inhibition at 4 h, 20 µM",[13],22%
same,EC50,[14],> 10 µM
same,half-life at 1 µM,[15],> 4 h
same,EC50,[1],0.76 µM
same,"inhibition at 4 h, 5 µM",[16],2%
same,microsomal CLint at 2 µM,[17],21.6 µL/min/mg
O=C(O)CCc1nnc(C(=O)Nc2ccc(OCc3ccccc3)cc2)s1,EC50,[1],17.9 µM
Cc1ccccc1NC(=O)c1nnc(COc2ccc(CCC(=O)O)cc2)s1,EC50,[1],1.52 µM
O=C(O)CCc1ccc(OCc2nnc(C(=O)Nc3ccc(Cl)cc3)s2)cc1,EC50,[1],3.69 µM
O=C(O)CCc1ccc(OCc2nnc(C(=O)Nc3cccc(Cl)c3)s2)cc1,half-life at 2 µM,[2],0.22 h
same,"inhibition at 4 h, 1 µM",[4],1%
same,inhibition at 20 µM,[5],41.9%
same,inhibition at 20 µM,[6],85%
same,"fraction unbound at 5 h, 1 µM",[7],0.072
same,inhibition at 20 µM,[8],77.7%
same,inhibition at 20 µM,[9],22.7%
same,inhibition at 20 µM,[11],55.2%
same,logD,[12],1.46
same,"inhibition at 4 h, 20 µM",[13],36%
same,half-life at 1 µM,[15],1.93 h
same,EC50,[1],10.6 µM
same,"inhibition at 4 h, 5 µM",[16],-3%
same,microsomal CLint at 2 µM,[17],126 µL/min/mg
O=C(O)CCc1nnc(C(=O)Nc2cccc(-c3ccc(F)cc3)c2)s1,half-life at 2 µM,[2],3.48 h
same,EC50,[3],> 10 µM
same,"inhibition at 4 h, 1 µM",[4],-6%
same,inhibition at 20 µM,[5],47.2%
same,inhibition at 20 µM,[6],-1.9%
same,"fraction unbound at 5 h, 1 µM",[7],0.059
same,inhibition at 20 µM,[8],25.2%
same,inhibition at 20 µM,[9],11.8%
same,EC50,[10],> 10 µM
same,inhibition at 20 µM,[11],-5.1%
same,logD,[12],0.96
same,"inhibition at 4 h, 20 µM",[13],-1%
same,EC50,[14],> 10 µM
same,half-life at 1 µM,[15],> 4 h
same,EC50,[1],1.28 µM
same,"inhibition at 4 h, 5 µM",[16],-1%
same,microsomal CLint at 2 µM,[17],8 µL/min/mg
O=C(O)CCc1ccc(OCc2nnc(C(=O)Nc3cccc(F)c3)s2)cc1,EC50,[1],1.19 µM
O=C(O)CCc1ccc(OCc2nnc(C(=O)Nc3ccc(F)c(F)c3)s2)cc1,EC50,[3],> 10 µM
same,EC50,[10],> 10 µM
same,EC50,[14],> 10 µM
same,EC50,[1],0.58 µM
O=C(O)CCc1ccc(OCc2nnc(C(=O)Nc3ccccc3F)s2)cc1,half-life at 2 µM,[2],0.115 h
same,EC50,[3],> 10 µM
same,"inhibition at 4 h, 1 µM",[4],9%
same,inhibition at 20 µM,[5],18.8%
same,inhibition at 20 µM,[6],12.8%
same,inhibition at 20 µM,[8],-3.3%
same,inhibition at 20 µM,[9],6.6%
same,EC50,[10],> 10 µM
same,inhibition at 20 µM,[11],-28.7%
same,logD,[12],0.95
same,"inhibition at 4 h, 20 µM",[13],4%
same,EC50,[14],> 10 µM
same,half-life at 1 µM,[15],0.34 h
same,EC50,[1],0.58 µM
same,"inhibition at 4 h, 5 µM",[16],-7%
same,microsomal CLint at 2 µM,[17],241 µL/min/mg
O=C(O)CCc1ccc(OCc2nnc(C(=O)Nc3ccccc3)s2)cc1,EC50,[1],1.06 µM
COc1ccc(NC(=O)c2nnc(COc3ccc(CCC(=O)O)cc3)s2)cc1,EC50,[1],> 10 µM
Cc1ccc(NC(=O)c2nnc(COc3ccc(CCC(=O)O)cc3)s2)cc1,EC50,[1],4.3 µM
COc1cccc(NC(=O)c2nnc(COc3ccc(CCC(=O)O)cc3)s2)c1,EC50,[1],4.68 µM
O=C(O)CCc1nnc(C(=O)Nc2cccc(-c3cccc(Cl)c3)c2)s1,EC50,[1],1.69 µM
O=C(O)CCc1ccc(OCc2nnc(C(=O)Nc3ccc(F)cc3)s2)cc1,EC50,[1],6.64 µM
Cc1cccc(NC(=O)c2nnc(COc3ccc(CCC(=O)O)cc3)s2)c1,EC50,[1],1.77 µM
